Published values pooled from the literature.
Protocols differ between the studies behind these lines.
Target: Protein kinase C iota type (PRKCI, Homo sapiens, UniProt P41743)
Residues used in one study (P41743 1-596): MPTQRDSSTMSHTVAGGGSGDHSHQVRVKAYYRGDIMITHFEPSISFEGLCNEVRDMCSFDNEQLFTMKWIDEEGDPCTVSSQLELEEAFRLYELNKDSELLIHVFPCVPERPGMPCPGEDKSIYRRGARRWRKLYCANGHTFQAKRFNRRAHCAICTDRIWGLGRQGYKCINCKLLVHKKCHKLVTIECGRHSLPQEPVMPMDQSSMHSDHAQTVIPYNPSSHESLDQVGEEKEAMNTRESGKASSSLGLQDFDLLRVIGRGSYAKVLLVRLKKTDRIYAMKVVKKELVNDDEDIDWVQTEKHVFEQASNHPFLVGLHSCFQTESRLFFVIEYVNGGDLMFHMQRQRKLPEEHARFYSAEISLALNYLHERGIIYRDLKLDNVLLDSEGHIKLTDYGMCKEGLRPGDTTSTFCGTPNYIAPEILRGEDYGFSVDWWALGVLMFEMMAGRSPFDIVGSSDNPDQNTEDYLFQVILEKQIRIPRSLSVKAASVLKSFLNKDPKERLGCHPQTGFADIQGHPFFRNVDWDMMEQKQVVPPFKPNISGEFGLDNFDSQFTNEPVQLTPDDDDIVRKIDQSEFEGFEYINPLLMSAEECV

SMILES | assay | conditions | measurement | value
CO[C@@H]1[C@H](N(C)C(=O)c2ccccc2)C[C@H]2O[C@]1(C)n1c3ccccc3c3c4c(c5c6ccccc6n2c5c31)C(=O)NC4 | enzyme activity, inhibitor | 1 µM | inhibition | 43%
C1=C/COCc2cc(ccc2OCCN2CCCC2)Nc2nccc(n2)-c2cccc(c2)COC/1 | binding | 0.1 µM | remaining binding | 95%
CC#CC(=O)N1CCC[C@H]1c1nc(-c2ccc(C(=O)Nc3ccccn3)cc2)c2c(N)nccn12 | enzyme activity, inhibitor | 1 µM | inhibition | 0%
CN1CCN(C(=O)c2ccc(NC(=O)Nc3ccc(N(C)c4ccnc(Nc5ccc(CS(C)(=O)=O)cc5)n4)cc3)cc2)CC1 | binding | 1 µM | remaining binding | 74%
CCCCC(=O)Nc1ccc(-c2ccc3ncn(CCC)c(=O)c3c2)cn1 | binding, competition with immobilised ligand | 0.5 µM | remaining binding | 91%
CC(C)S(=O)(=O)c1ccc2nccc(Nc3ccc4sc(C5CCCC5)nc4c3)c2c1 | enzyme activity, inhibitor | 1 µM | activity vs control | 107%
COc1ccc2[nH]c3c4[nH]c5ccc(OC)cc5c4c4c(c3c2c1)C(=O)NC4=O | binding | 1 µM | remaining binding | 63%
Cc1cc(O)c(-c2ccc([C@@H](C)CN(C)C)cc2)c2c1[nH]c(=O)c1sccc12 | cell-free assay, inhibitor | 0.1 µM, lysate | inhibition | 7.26%
